# Assay outcomes deposited in PubChem BioAssay by several laboratories.
# Compounds with a hit are over-represented: about 3.2% of the library has one in this group of screens.
# SMARCA2 act – SMARCA2 (BRM) function activators, primary screen, cell-based, luminescence, high throughput; AID 652017, 2013; 370,000 tested, 1% active; activation, % at 9.1 µM; MG213 cells, MMTV-luciferase reporter, dexamethasone, overnight; in the data active means activation above about 7.8%;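 further: 0% = vehicle wells and 100% = reference activator wells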
# NR2E3 ag-1 – inhibitors of NR2E3-RetCOR corepressor binding, primary screen, NR2E3 agonist project, biochemical, TR-FRET, GST-NR2E3, biotin-RetCOR; inhibition of corepressor binding, % at 4.78 µM; Photoreceptor-specific nuclear receptor (Homo sapiens), Q9Y5X4; AID 2300, 2010; 1536-well; 320,000 tested, 0.12% active;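 active means percent inhibition above the cutoff of mean plus 3 SD of all tested compounds, set per screening campaign, cut at about 20% in these data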;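 further: 0% = DMSO wells and 100% = biotin wells as full block of FRET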
#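 system = GST-tagged NR2E3 plus biotinylated RetCOR corepressor | input = 1.35 nM GST-NR2E3 | also added = 7 nM biotin-RetCOR | schedule = 5 h incubation at 4 °C | measured by = TR-FRET with europium anti-GST and streptavidin-D2, 340 nm excitation | read-out = percent loss of FRET ratio relative to control wells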
# DAX1 inh-1 – DAX1 (NR0B1) inhibitors, primary screen, cell-based, HEK293, Gal4-DAX1, luciferase luminescence; HEK293 Gal4-DAX1 luciferase reporter; inhibition, % at 6.75 µM; 340,000 tested, 0.99% active;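 active means inhibition above the mean over all tested compounds plus 3 SD, cut at about 4.2% in these data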;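 further: 0% = DAX1-transfected cells with DMSO and 100% = empty-vector control cells with DMSO; inhibition shows as a rise in luminescence from relieved DAX1 repression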
# Target sequence (P51843 207-470 limits assumed): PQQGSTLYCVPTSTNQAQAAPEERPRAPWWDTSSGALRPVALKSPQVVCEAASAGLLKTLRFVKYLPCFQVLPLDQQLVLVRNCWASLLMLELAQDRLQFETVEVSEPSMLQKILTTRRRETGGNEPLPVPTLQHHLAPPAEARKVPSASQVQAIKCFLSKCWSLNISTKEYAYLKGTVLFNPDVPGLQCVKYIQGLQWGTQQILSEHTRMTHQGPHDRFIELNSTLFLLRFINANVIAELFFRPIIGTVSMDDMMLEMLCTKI
# GASC-1 inh – inhibitors of GASC-1 histone demethylase, primary screen, biochemical, fluorescence, DELFIA europium; 330,000 tested, 0.069% active; GST-JMJD2C(1-420) H3K9me3 demethylation; Lysine-specific demethylase 4C (Homo sapiens), Q9H3R0; AID 2099, 2009; inhibition, % at 2.35 µM;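 active means more than half of a compound's replicate wells show inhibition beyond 50%, single wells judged on their own value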;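 further: signal counts dimethyl H3K9 product captured on neutravidin plate; 0% = median of DMSO wells and 100% = 0.3 times that DMSO median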
# Target sequence (Q9H3R0 1-420 limits assumed): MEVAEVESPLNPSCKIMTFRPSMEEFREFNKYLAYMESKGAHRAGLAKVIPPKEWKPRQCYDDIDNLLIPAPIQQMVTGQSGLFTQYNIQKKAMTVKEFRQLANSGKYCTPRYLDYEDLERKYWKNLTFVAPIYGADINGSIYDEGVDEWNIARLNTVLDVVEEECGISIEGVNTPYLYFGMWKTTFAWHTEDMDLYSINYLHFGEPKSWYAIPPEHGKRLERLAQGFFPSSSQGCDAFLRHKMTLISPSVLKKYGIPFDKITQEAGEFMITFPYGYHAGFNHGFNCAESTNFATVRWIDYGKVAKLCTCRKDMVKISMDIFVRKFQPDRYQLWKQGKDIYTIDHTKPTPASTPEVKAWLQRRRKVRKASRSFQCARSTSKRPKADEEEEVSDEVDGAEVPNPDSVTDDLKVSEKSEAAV
# NR2E3 ag-2 – NR2E3 agonists in two-hybrid cells, primary screen, cell-based, luminescence, CHO-S, Gal4-NCOR/VP16-NR2E3; luciferase; inhibition of corepressor binding, % at 3.98 µM; 360,000 tested, 0.35% active; AID 602229, 2012;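 active means inhibition above the mean of all tested compounds plus 3 SD, cut at about 70% in these data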;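 further: 0% = DMSO with NR2E3 transfected cells and 100% = cells lacking NR2E3 construct; higher means lower luciferase signal from less NR2E3 corepressor binding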
# DAX1 inh-2 – DAX1 (NR0B1) inhibitors on StAR promoter, primary screen, cell-based, luminescence, SF-1 (NR5A1), full-length DAX-1; HEK293T StAR-luciferase reporter, SF-1/DAX-1 repression relief; inhibition, % at 6.8 µM; 370,000 tested, 1.1% active; AID 652010, 2013;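 active means inhibition above the mean over all tested compounds plus 3 SD, cut at about 3.6% in these data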;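 further: 0% = DAX-1 cells with DMSO and 100% = cells lacking DAX-1 with DMSO; higher inhibition means more luminescence from relief of DAX-1 repression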
# NR2E3 ag confirm-1 – NR2E3 agonists, confirmation, biochemical, TR-FRET. shares compounds with NR2E3 ag-1. cell-free NR2E3 corepressor release, 5 h. activation (reported as inhibition), % at 3.98 µM. 360 tested, 39% active. AID 2379, 2010; in the data active means activation above about 20%
# PPARg-NCOR2 ag – agonists of PPARg-NCOR2 corepressor interaction, counter-screen for NR2E3 agonist project, biochemical, TR-FRET; shares compounds with NR2E3 ag-1; 360 tested, 45% active; inhibition, % at 3.98 µM; TR-FRET PPARg-NCOR2 coregulator interaction; in the data active means inhibition above about 20%;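 further: 0% = DMSO vehicle and 100% = wells without protein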
# NR2E3 ag confirm-2 – NR2E3 agonist confirmation in cells, cell-based, luminescence, CHO-S two-hybrid; CHO-S mammalian two-hybrid NR2E3-NCOR, luciferase luminescence; shares compounds with NR2E3 ag-2; inhibition, % at 3.98 µM; AID 624378, 2012; 2,300 tested, 51% active;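 active means average inhibition above a cutoff equal to the mean inhibition of all tested compounds plus one SD, cut at about 70% in these data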;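 further: 0% = DMSO in NR2E3 cells and 100% = DMSO in cells lacking NR2E3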
# VP16 counter – GAL4-VP16 reporter modulators, confirmation, counter-screen for NR2E3 agonist project, cell-based, luminescence, CHO-S, high throughput; shares compounds with NR2E3 ag-2; CHO-S GAL4-VP16 luciferase reporter; 2,300 tested, 29% active; AID 624379, 2012; inhibition, % at 3.98 µM;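 active means mean inhibition above a cutoff equal to the average over all tested compounds plus one standard deviation, cut at about 70% in these data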;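 further: luciferase from a UAS reporter driven by GAL4-VP16 transactivation; 0% = DMSO with VP16-transfected cells and 100% = DMSO with cells lacking VP16; higher means less reporter light so more repression of VP16 activity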
# SMARCA2 act conf – SMARCA2 (BRM) function activators, confirmation, cell-based, luminescence, triplicate. 3,500 tested, 30% active. activation, % at 9.1 µM. shares compounds with SMARCA2 act. MG213 cells, MMTV-luciferase with dexamethasone, overnight; MG213 cells expressing E1A, Rb sequestered; DMSO wells 0%, reference activator 100%;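 active means activation above its plate's cutoff, the mean activation of tested wells plus 3 SD, cut at about 7.9% in these data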
# VP16 Luc act – GAL4-VP16 luciferase reporter activation, counter-screen for SMARCA2 (BRM) activator project, cell-based, pG5luc, luminescence, high throughput; shares compounds with SMARCA2 act; HEK293 GAL4-VP16 pG5luc reporter; scaled: DMSO wells 0%, SAHA wells 100%; activation, % at 9.1 µM; 3,500 tested, 41% active; AID 686939, 2013;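 active means activation above the solvent-only control well mean plus 3 SD, averaged across control plates, cut at about 5.2% in these data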
# Starred values were filed as active, the others as inactive; . = not tested or not shown.
SMILES,SMARCA2 act,NR2E3 ag-1,DAX1 inh-1,GASC-1 inh,NR2E3 ag-2,DAX1 inh-2,NR2E3 ag confirm-2,VP16 counter,others
Cc1ccc(OCC(=O)N2N=C(C(F)(F)F)CC2(O)C(C)(C)C)cc1C (stereo not given),-7,3,-2,-2,51,-2,59,47,
Cc1cc(C)cc(NC(=O)N2CCN(Cc3nc4ccccc4c(=O)[nH]3)CC2)c1,-6,.,.,.,.,0,.,.,
COc1ccc(OC)c(-c2csc(NC(=O)Cc3cc(OC)c(OC)c(OC)c3)n2)c1,-4,-2,-1,0,54,-1,26,49,
Clc1cccc(Cl)c1CON/C=N/c1ncnc2sccc12,-1,-4,1,9,60,-1,48,55,
Cc1ccc(C(=O)Nc2nc3ccccc3c(=O)s2)cc1,17*,23*,1,3,6,2,.,.,NR2E3 ag confirm-1=43*;PPARg-NCOR2 ag=46*;SMARCA2 act conf=7;VP16 Luc act=6.3*
CCN(CC)c1nc2ccccc2[nH]c1=O,-1,2,-2,3,-14,0,.,.,
Cc1ccc(NS(=O)(=O)c2ccc(-n3cccn3)cc2)cc1F,0,-1,0,5,57,0,37,37,
O=C(NC1CCCCN(Cc2ccc(Cl)cc2)C1=O)c1ccc(COc2ccccc2)cc1 (stereo not given),-5,.,.,.,.,-3,.,.,
COc1ccccc1C(=O)N1CCN(CCNC(=O)C(=O)Nc2ccc(Br)c(C)c2)CC1,0,8,0,-3,49,-5,39,36,
Cc1cccc(C)c1NC(=O)CN(C)C(=O)CCC(=O)N1CCOCC1,-3,.,-1,1,-5,0,.,.,
Nc1nc2n[nH]nc2c(=O)[nH]1,14*,1,2,-5,81*,0,24,53,SMARCA2 act conf=22*;VP16 Luc act=2
COc1cccc(-n2nnc3c(=O)n(Cc4cccc(C)c4)cnc32)c1,3,3,1,0,-27,1,.,.,
CN(Cc1ccccc1)C(=O)c1ccc(NC(=O)C2CCCN(C(=O)OC(C)(C)C)C2)cc1 (stereo not given),-1,.,-3,5,12,-1,.,.,
C/C(=N\NC(=O)c1ccc(Cl)cc1)c1ccccn1,2,-2,2,2,-30,1,.,.,
O=[N+]([O-])c1ccc(S(=O)(=O)Nc2ccncc2)cc1,2,-3,1,-2,-20,0,.,.,
CCC(=O)Nc1sc2c(c1C(N)=O)CCN(C(C)=O)C2,-6,4,-1,10,-14,-1,.,.,
COc1ccc(C(=O)NNC2=C(C(=O)C(F)(F)F)CCC2)cc1,0,-1,.,14,-96,3,.,.,
COc1ccc(CSc2nnc(SCC(=O)Nc3ccc(S(N)(=O)=O)cc3)s2)cc1,-5,.,.,.,.,0,.,.,
COc1ccc(OC)c2c1sc(=NC(=O)c1ccco1)n2C,-1,3,1,16,-24,0,.,.,
CCN(CC)S(=O)(=O)c1ccc(N2CCOCC2)c(NS(=O)(=O)c2cc(C(C)(C)C)ccc2C)c1,-3,1,-1,-2,50,0,66,-18,
CCc1ccc(S(=O)(=O)/N=C2\C=C(Nc3cccc(C(=O)O)c3)C(=O)c3ccccc32)cc1,-7,4,-2,15,32,-1,.,.,
COC(=O)[C@H](C(C)C)N(CCCc1cn(CC2CCCCC2)nn1)S(=O)(=O)c1ccc(F)cc1Br,-3,.,.,.,.,-1,.,.,
COc1ccc2nc(C)cc(NCCN3CCOCC3)c2c1,0,1,2,6,1,0,.,.,
COc1ccc(NC(=O)c2ccc(NCC3CCCO3)c([N+](=O)[O-])c2)cc1 (stereo not given),0,3,-1,-21,16,0,.,.,
NNc1nc2c(-c3ccc(F)cc3)nnn2c2ccccc12,7,-2,2,-2,-119,2,.,.,
SMILES,SMARCA2 act,NR2E3 ag-1,DAX1 inh-1,GASC-1 inh,NR2E3 ag-2,DAX1 inh-2,NR2E3 ag confirm-2,VP16 counter,others
S=c1nc(SCc2ccccc2)[nH]c2ccccc12,-1,35*,-1,6,68,0,18,-40,NR2E3 ag confirm-1=36*;PPARg-NCOR2 ag=55*
COC(=O)[C@]12C[C@H](CC(=O)NCc3cccc4ccccc34)C(=O)N(CCc3ccc(OC)c(OC)c3)C1=C[C@H](COCc1ccccc1)O[C@@H]2C,-2,.,.,.,.,-1,.,.,
O=S(=O)(c1ccc(Cl)s1)N1CCC(c2nc3ccccc3o2)CC1,-5,.,.,.,.,-1,.,.,
CC(C(=O)Nc1ccccc1)c1ccc(-c2ccccc2)c(F)c1 (stereo not given),.,-3,0,-10,74*,.,52,54,
C=C(C)C1CCC2(C(=O)O)CCC3(C)C(CCC4C5(C)C(C=O)C(O)C(C)(C)C5CCC43C)C12 (stereo not given),1,0,0,-11,76*,1,57,18,
CC(=O)c1sc2c(c1N)c(=O)[nH]c(=O)n2-c1ccccc1,-2,1,0,-16,-8,0,.,.,
O=S(=O)(Nc1nc(-c2ccccc2)cs1)c1cc(Cl)ccc1Cl,0,3,1,12,57,0,57,42,
